From PubChem BioAssay
Results filed as inconclusive are left out. Calls of active or inactive are those of the source.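 Rule for the calls, unless noted: active = cell viability at or below a set limit in both duplicate runs, the limit being the all-compound median minus 4 SD (cut at about 23% in these data, passing the limit was not always enough); inconclusive = no clear call, values can overlap the other calls; inactive = the rest.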

Key:
[1] = S. cerevisiae growth inhibition in permissive medium (OD615), pilot counter-assay for S. cerevisiae lifespan shortening project, permissive growth control (AID 705;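 active = growth inhibition above 25% in both replicates, a cutoff set 3 SD above the mean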); conditions: OD615, 24 h, at 10 µM, stronger effect = higher value
Outline: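 Material: engineered DeaD yeast; compound dosing: one dose 10 µM, DMSO 0.25% final; measure: yeast growth inhibition indicated by reduced 24 h OD615; detection: OD615 turbidity read; incubation: cells pre-grown 4 h, then 24 h compound exposure, 30 °C humidified; medium: permissive synthetic complete medium with raffinose and galactose carbon sources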

[2] = S. cerevisiae growth inhibition in restrictive medium, OD615, pilot screen, restrictive growth control, yeast lifespan reduction project (AID 706;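 active = growth inhibition above a set limit, 3 SD over mean compound inhibition, in both replicates, cut at about 43% in these data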;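 note: modified DeaD lifespan yeast strain shifted to restrictive glucose medium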); conditions: OD615, 48 h, at 10 µM, stronger effect = higher value
Outline: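 material = engineered S. cerevisiae DeaD strain | medium = glucose-based CSMM-D restrictive medium | times = 4 h pre-incubation, 48 h exposure at 30 °C | technique = OD615 absorbance reading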

[3] = doxorubicin toxicity protection in MRP-1 cells – H69AR cells, CellTiter-Glo, duplicate, MRP-1 activator project, pilot screen (AID 807;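 active = viability increase at or above a cutoff of the median across tested compounds plus 3 SD, cut at about 8.5% in these data, passing the limit was not always enough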;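 note: compound pretreatment 18-22 h then 72 h combined with doxorubicin; 0% = doxorubicin alone and 100% = vehicle without doxorubicin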); conditions: H69AR viability with doxorubicin, CellTiter-Glo luminescence; at 10 µM; stronger effect = higher value
[4] = viability of HCT116 without oncogenic beta-catenin – human colon tumor cells, pilot screen (AID 823); conditions: HCT116 beta-catenin knockout viability, CellTiter-Glo, 60 h; at 10 µM; stronger effect = lower value;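 note: 0% = wells killed by 20 µM Hyamine and 100% = untreated DMSO cell wells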
[5] = viability of PTEN-null HCT116 cells – cell-based, HCT116 clonal line, CellTiter-Glo, pilot screen (AID 824;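 active = viability at or below 27.92% in each of two runs, the all-compound median minus 4 SD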;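 note: 0% = 20 µM Hyamine control and 100% = vehicle cell control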); conditions: HCT116 PTEN-deleted viability, 60 h, at 10 µM, stronger effect = lower value
[6] = RAM pathway blockade in budding yeast – dse1pr::URA3 reporter, 5-FOA selection, pilot screen (AID 869;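 active = inhibition over a set limit, the all-compound mean plus 3 SD, in both replicate runs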;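 note: 0% = DMSO wells with no growth and 100% = 10 µM 1-NA-PP1 with full growth; RAM network block rescues cells from 5-FOA so hits raise OD615 growth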); conditions: S. cerevisiae dse1pr::URA3 5-FOA growth, OD615, 2 d; at 10 µM; stronger effect = higher value; strain carries analog-sensitive mutant Cbk1 kinase
[7] = RAM signaling pathway blockade in yeast – S. cerevisiae, Pdr1DBD-CYC8 efflux-inhibited sensitized strain, primary screen (AID 1298;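 active = RAM network inhibition above 8.4% in each of two replicates, 3 SD over the compound average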;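 note: 0% = DMSO untreated cells without growth and 100% = 10 µM 1-NA-PP1 full growth; higher means more yeast growth rescued from 5-FOA killing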); conditions: S. cerevisiae cbk1-as DSE1-URA3 strain, 5-FOA growth OD615, 2 d; at 50 µM; stronger effect = higher value

CCCNc1nc2c(c(=O)n(C)c(=O)n2C)n1Cc1ccc(F)cc1
inactive: growth inhibition [1] -3.24% | growth inhibition [2] -4.52% | viability increase [3] -1.45% | viability [4] 78.8% | viability [5] 79.1% | inhibition [6] 0.88% | RAM network inhibition [7] 3.07%

O=C(O)c1ccc2c(c1)N(Cc1cccc(F)c1)C(=O)CS2
inactive: growth inhibition [1] 2.4% | growth inhibition [2] -0.16% | viability increase [3] 0.93% | viability [4] 102% | viability [5] 102% | inhibition [6] 0.2% | RAM network inhibition [7] 1.36%

CCNC(=O)c1c(N)sc2c1CCCCC2
inactive: growth inhibition [1] -5.81% | growth inhibition [2] 1.6% | viability increase [3] -2.57% | viability [4] 103% | viability [5] 100% | inhibition [6] 1.88% | RAM network inhibition [7] 4.23%

CCOc1ccccc1Nc1ncnc2c1cnn2-c1ccccc1
inactive: growth inhibition [1] -6.82% | growth inhibition [2] -5.11% | viability increase [3] 3.06% | viability [4] 93.6% | viability [5] 91.1% | inhibition [6] 2.2% | RAM network inhibition [7] 5.59%

COC(=O)C(C(=O)OC)C(C(=O)OC)C(C(=O)OC)C(=O)OC
inactive: growth inhibition [1] -6.07% | growth inhibition [2] -6.78% | viability increase [3] -1.54% | viability [4] 97.2% | viability [5] 92.6% | inhibition [6] 0.42% | RAM network inhibition [7] -1.61%

CC(=O)c1c(Nc2ccc3c(c2)OCCO3)oc(C)cc1=O
inactive: growth inhibition [1] -21.9% | growth inhibition [2] 0.47% | viability increase [3] -5.39% | viability [4] 110% | viability [5] 100% | inhibition [6] 0.68% | RAM network inhibition [7] -2.1%

O=C1c2oc3ccc(F)cc3c(=O)c2C(c2cccc(O)c2)N1CCCN1CCOCC1 (stereo not drawn)
inactive: growth inhibition [1] -6.24% | growth inhibition [2] -8.16% | viability increase [3] 0.39% | viability [4] 99% | viability [5] 96.2% | inhibition [6] 0.63% | RAM network inhibition [7] 0.27%

Fc1ccc(C2CC(c3ccccc3)Nc3ncnn32)cc1 (stereo not drawn)
inactive: growth inhibition [1] -10.3% | growth inhibition [2] -3.12% | viability increase [3] -0.63% | viability [4] 93.5% | viability [5] 98.1% | inhibition [6] 1.04% | RAM network inhibition [7] 1.19%

COc1ccc(C(=O)Nc2cc(=O)n(C)c(=O)n2C)cc1OC
inactive: growth inhibition [1] -0.79% | growth inhibition [2] 6.3% | viability increase [3] -1.84% | viability [4] 104% | viability [5] 94.2% | inhibition [6] 1.09% | RAM network inhibition [7] -1.14%

Cc1cccc(N2CCN(C(=O)C3CCN(c4nnc(-n5cccc5)s4)CC3)CC2C)c1 (stereo not drawn)
inactive: growth inhibition [1] -6.52% | growth inhibition [2] -21.5% | viability increase [3] -1.6% | viability [4] 40.1% | viability [5] 45% | inhibition [6] 0.825% | RAM network inhibition [7] 2.84%

CCC(=O)Nc1cccc(-c2nnc(SCC(=O)c3ccccc3)n2C)c1
active: growth inhibition [2] 45.9%
inactive: growth inhibition [1] 0.325% | viability increase [3] -1.76% | viability [4] 91.7% | viability [5] 92.6% | inhibition [6] 0% | RAM network inhibition [7] 4.95%

CCC(Sc1nc(C)cc(=O)[nH]1)C(=O)Nc1ccc(Cl)cn1 (stereo not drawn)
inactive: growth inhibition [1] -2.36% | growth inhibition [2] 26.5% | viability increase [3] -3.4% | viability [4] 98.9% | viability [5] 96.7% | inhibition [6] 1.84% | RAM network inhibition [7] 3.08%

O=C(NCC1CCCO1)c1ccc2c(c1)C(=O)N(C1CCCCC1)C2=O (stereo not drawn)
inactive: growth inhibition [1] -10.7% | growth inhibition [2] -6.06% | viability increase [3] 1.19% | viability [4] 100% | viability [5] 91.5% | inhibition [6] 3.77% | RAM network inhibition [7] 3.57%

CCc1nnc(NC(=O)CSc2nccn2-c2cccc(C)c2C)s1
inactive: growth inhibition [1] 2.46% | growth inhibition [2] 32.5% | viability increase [3] -5.37% | viability [4] 46.2% | viability [5] 42.9% | inhibition [6] 0.935% | RAM network inhibition [7] 1.37%

Cc1c(C(=O)OCC2CCCO2)[nH]c2c1C(=O)CC(c1ccc(N(C)C)cc1)C2 (stereo not drawn)
inactive: growth inhibition [1] -4.14% | growth inhibition [2] 3.2% | viability increase [3] -0.25% | viability [4] 67.7% | viability [5] 71.5% | inhibition [6] 1.09% | RAM network inhibition [7] 6.62%

CCOC(=O)N1CCN(C(=O)CS(=O)Cc2nc(-c3cccc(C)c3)oc2C)CC1 (stereo not drawn)
inactive: growth inhibition [1] -10.5% | growth inhibition [2] -16.8% | viability increase [3] -1.34% | viability [4] 104% | viability [5] 100% | inhibition [6] 1.69% | RAM network inhibition [7] 1.11%

CCC(Sc1ccc2nnc(-c3cccnc3)n2n1)C(=O)O (stereo not drawn)
inactive: growth inhibition [1] -18.7% | growth inhibition [2] -14.8% | viability increase [3] -0.8% | viability [4] 100% | viability [5] 95.8% | inhibition [6] 2.44% | RAM network inhibition [7] 6.69%

CC(C)c1nnc(NC(=O)CSc2ncn[nH]2)s1
inactive: growth inhibition [1] -14.4% | growth inhibition [2] -13.9% | viability increase [3] -0.74% | viability [4] 98.3% | viability [5] 94.2% | inhibition [6] 0.135% | RAM network inhibition [7] 1.34%

CCn1c(=O)c2cc(C(=O)N3CCN(C(=O)c4ccco4)CC3)sc2c2ccccc21
inactive: growth inhibition [1] -1.96% | growth inhibition [2] -0.815% | viability increase [3] -3.68% | viability [4] 84% | viability [5] 86.3% | inhibition [6] 2.02% | RAM network inhibition [7] 7.64%

COC(=O)c1ccccc1NC(=O)C1CCCN(c2nnc(-n3cccc3)s2)C1 (stereo not drawn)
inactive: growth inhibition [1] -1.67% | growth inhibition [2] 4.77% | viability increase [3] -2.28% | viability [4] 86.2% | viability [5] 82.2% | inhibition [6] 1.65% | RAM network inhibition [7] 8.61%

CC(C)c1ccc(NC(=O)c2cccnc2)cc1
inactive: growth inhibition [1] -3.85% | growth inhibition [2] -12.2% | viability increase [3] 0.68% | viability [4] 89.4% | viability [5] 94.3% | inhibition [6] 0.32% | RAM network inhibition [7] 2.26%

CCCCCn1c(CNC(=O)c2cccs2)nc2ccccc21
inactive: growth inhibition [1] -5.02% | growth inhibition [2] 3.4% | viability increase [3] -2.58% | viability [4] 90.8% | viability [5] 94% | inhibition [6] 0.42% | RAM network inhibition [7] 3.16%

O=C(O)CC12CSc3[nH]c(=O)sc3C1c1ccccc1OC2=O (stereo not drawn)
inactive: growth inhibition [1] 3.48% | growth inhibition [2] -0.005% | viability increase [3] -2.73% | viability [4] 101% | viability [5] 95% | inhibition [6] 1.14% | RAM network inhibition [7] -0.11%

COc1cccc2c(=O)n(CC(=O)N3CCN(c4ccccc4)CC3)ccc12
inactive: growth inhibition [1] -7.37% | growth inhibition [2] -7.01% | viability increase [3] -0.94% | viability [4] 99.7% | viability [5] 98.1% | inhibition [6] 1.39% | RAM network inhibition [7] 4.22%
